The values below come from ChEMBL document CHEMBL3399946, “Structure-activity relationships of substituted 1H-indole-2-carboxamides as CB1 receptor allosteric modulators” (Bioorg Med Chem, 2015).

The target of assay [1] is Cannabinoid receptor 2 (Homo sapiens) (UniProt P34972). Kind of assay: Antagonist activity at human CB2 receptor expressed in CHO-RD-HGA16 cells assessed as inhibition of CP55940-induced calcium mobilization at 10 uM incubated for 15 mins prior to CP55940 addition by FLIPR assay. Type of assay: functional, cell-based. On the technique in general: Calcium assays in cells follow changes in intracellular calcium, usually with a dye or a luminescent sensor.
Sequence of Cannabinoid receptor 2 (Homo sapiens) (P34972 whole entry): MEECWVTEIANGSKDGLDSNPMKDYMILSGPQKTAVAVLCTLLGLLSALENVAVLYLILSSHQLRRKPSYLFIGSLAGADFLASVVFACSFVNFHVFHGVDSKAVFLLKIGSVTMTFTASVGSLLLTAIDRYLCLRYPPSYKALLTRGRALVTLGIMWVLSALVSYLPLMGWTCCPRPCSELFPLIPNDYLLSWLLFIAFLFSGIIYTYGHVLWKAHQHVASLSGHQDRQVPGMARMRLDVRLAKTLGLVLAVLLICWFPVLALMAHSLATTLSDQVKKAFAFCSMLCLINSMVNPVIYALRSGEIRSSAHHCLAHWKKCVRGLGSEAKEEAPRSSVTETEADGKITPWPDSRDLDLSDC

In assay [2] the target is T1, Cannabinoid receptor 1 (Homo sapiens, UniProt P21554). Kind of assay: Antagonist activity at human CB1 receptor expressed in CHO-RD-HGA16 cells assessed as inhibition of CP55940-induced calcium mobilization incubated for 15 mins prior to CP55940 addition by FLIPR assay. Type of assay: functional, cell-based.
T1 sequence (P21554 whole entry): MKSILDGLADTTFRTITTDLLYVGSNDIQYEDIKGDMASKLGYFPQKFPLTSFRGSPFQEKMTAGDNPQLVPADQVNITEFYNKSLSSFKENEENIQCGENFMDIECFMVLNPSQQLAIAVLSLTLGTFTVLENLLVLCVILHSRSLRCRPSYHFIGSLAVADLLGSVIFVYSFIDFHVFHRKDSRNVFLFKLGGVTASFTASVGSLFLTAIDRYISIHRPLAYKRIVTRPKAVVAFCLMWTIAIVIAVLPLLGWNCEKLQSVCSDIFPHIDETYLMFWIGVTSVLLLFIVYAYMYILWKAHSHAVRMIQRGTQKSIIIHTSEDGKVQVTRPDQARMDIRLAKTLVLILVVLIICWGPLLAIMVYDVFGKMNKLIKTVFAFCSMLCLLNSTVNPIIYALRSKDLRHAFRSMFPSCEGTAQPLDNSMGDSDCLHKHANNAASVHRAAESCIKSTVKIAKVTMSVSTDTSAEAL
For assay [3], the target named is T1, Cannabinoid receptor 1. Kind of assay: Agonist activity at human CB1 receptor expressed in CHO-RD-HGA16 cells at 10 uM after 15 mins by FLIPR assay relative to CP55940. Type of assay: cell-based. The procedure, abridged:
(§1)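 Stably transfected CHO-RD-HGA16 cells (human CB1, or CB2 for line 2) seeded the day before (CB1 25,000, CB2 30,000 cells/well), cultured overnight at 37°C, 5% CO2. Loaded 45 min at 37°C with Calcium 5 dye in HBSS/20 mM HEPES/2.5 mM probenecid, pH 7.4.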

The target of assay [4] is Cannabinoid receptor 2 (Homo sapiens) (UniProt P34972). Kind of assay: Agonist activity at human CB2 receptor expressed in CHO-RD-HGA16 cells at 10 uM after 15 mins by FLIPR assay relative to CP55940. Type of assay: cell-based. Put shortly:
as §1

The target in assay [5] is T1, Cannabinoid receptor 1. Kind of assay: Allosteric modulation of human CB1 receptor expressed in CHO-RD-HGA16 cells assessed as reduction of CP55940 Emax by calcium mobilization assay. Type of assay: functional, cell-based. Put shortly:
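CB1-expressing CHO-RD-HGA16 cells seeded at 25,000/well the previous day and loaded with Calcium 5 dye for 45 min at 37°C (HBSS, 20 mM HEPES, 2.5 mM probenecid, pH 7.4). Pretreated 15 min at 37°C with a single concentration of test compound, then serial dilutions of CP55,940 added on FLIPR Tetra. Fluorescence plotted against agonist concentration.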

Each structure is given as a SMILES string. Some results are limits rather than exact numbers.

Broadly, the inhibition is the relative decrease from the control value, in per cent. The term IC50 denotes the point on the concentration scale where inhibition reaches its midpoint. Regarding `CCc1c(C(=O)NCCc2ccc([N+](=O)[O-])cc2)[nH]c2ccc(Cl)cc12`, in assay [1], the inhibition was 34.8%. Further, the IC50 on Cannabinoid receptor 1 [2] is 5.74 µM. In addition, the Activity (on Cannabinoid receptor 1 [3]; in assay [4]) was less than 30% each time.

As for `O=C(NCCc1ccc(N2CCCCC2)cc1)c1cc2cc(Cl)ccc2[nH]1`, the inhibition in assay [1] was 15%. Besides, the IC50 on Cannabinoid receptor 1 [2] came to 0.212 µM. For the same compound, the Activity (on Cannabinoid receptor 1 [3]; in assay [4]) was less than 30% in each case.

With `CCCC(=O)Nc1ccc(CCNC(=O)c2[nH]c3ccc(Cl)cc3c2CC)cc1`, the inhibition in assay [1] worked out at 43%. Moreover, on Cannabinoid receptor 1 [2], the IC50 is greater than 10 µM. Further, the Activity (on Cannabinoid receptor 1 [3]; in assay [4]) was less than 30% throughout.

As to `O=C(NCCc1ccc(N2CCCCC2)cc1)c1cc2cc(F)ccc2[nH]1`, the inhibition in assay [1] was 20.8%. The IC50 on Cannabinoid receptor 1 [2] came to 0.319 µM. Moreover, the Activity (on Cannabinoid receptor 1 [3]; in assay [4]) was less than 30% throughout.

As for `CCc1c(C(=O)NCCc2cccc(N(C)C)c2)[nH]c2ccc(Cl)cc12`, the inhibition in assay [1] was -3.7%. In addition, at Cannabinoid receptor 1 [2], the IC50 is greater than 10 µM.

Regarding `CCN(CC)c1ccc(CCNC(=O)c2[nH]c3ccc(F)cc3c2C)cc1`, on Cannabinoid receptor 1 [2], the IC50 is 0.151 µM. The Activity (at Cannabinoid receptor 1 [3]; in assay [4]) was less than 30% in each case.

For `CCc1c(C(=O)NCCc2ccc(N3CCCCC3)cc2)[nH]c2ccc(F)cc12`, the IC50 on Cannabinoid receptor 1 [2] was 0.605 µM. The Activity (at Cannabinoid receptor 1 [3]; in assay [4]) was less than 30% in each case.

For the compound `CCc1c(C(=O)NCCc2cccc(OC)c2)[nH]c2ccc(Cl)cc12`, the inhibition in assay [1] is -6%. Also, on Cannabinoid receptor 1 [2], the IC50 came to 2.1 µM. Also, the Activity (on Cannabinoid receptor 1 [3]; in assay [4]) was less than 30% in each case.

Regarding `CCc1c(C(=O)NCCc2ccc(Cl)c(Cl)c2)[nH]c2ccc(Cl)cc12`, in assay [1], the inhibition was -3.2%. Also, on Cannabinoid receptor 1 [2], the IC50 amounted to 2.17 µM. Also, the Activity (on Cannabinoid receptor 1 [3]; in assay [4]) was less than 30% throughout.

As to `CCc1c(C(=O)NCCc2ccc(Cl)cc2)[nH]c2ccc(Cl)cc12`, the inhibition in assay [1] was -4.8%. Also, the IC50 at Cannabinoid receptor 1 [2] was found to be 2.5 µM. The Activity (at Cannabinoid receptor 1 [3]; in assay [4]) was less than 30% each time.

With `CCN(CC)c1ccc(CCNC(=O)c2cc3cc(Cl)ccc3[nH]2)cc1`, the inhibition in assay [1] worked out at 0.7%. The Activity result at Cannabinoid receptor 1 [5] is “Dose-dependent effect”; at Cannabinoid receptor 1 [3], less than 30%; in assay [4], less than 30%. Further, the IC50 at Cannabinoid receptor 1 [2] was 0.079 µM.

For `CCc1c(C(=O)NC2CCN(Cc3ccccc3)C2)[nH]c2ccc(Cl)cc12` (configuration not stated), in assay [1], the inhibition was -6.2%. Further, at Cannabinoid receptor 1 [2], the half-maximal inhibitory concentration (IC50) stood at 4.76 µM. Also, the Activity (at Cannabinoid receptor 1 [3]; in assay [4]) was less than 30% each time.

As to `CCCCCC(=O)Nc1ccc(CCNC(=O)c2[nH]c3ccc(Cl)cc3c2CC)cc1`, the inhibition in assay [1] is 1%. Further, the IC50 on Cannabinoid receptor 1 [2] is greater than 10 µM. The Activity (on Cannabinoid receptor 1 [3]; in assay [4]) was less than 30% throughout.

With `CCc1c(C(=O)NCCc2ccc(NC(C)=O)cc2)[nH]c2ccc(Cl)cc12`, the inhibition in assay [1] was -3.3%. In addition, at Cannabinoid receptor 1 [2], the half-inhibitory concentration (IC50) is greater than 10 µM. For the same compound, the Activity (on Cannabinoid receptor 1 [3]; in assay [4]) was less than 30% in each case.

Regarding `CCc1c(C(=O)NCCc2ccccc2Cl)[nH]c2ccc(Cl)cc12`, the inhibition in assay [1] was 28.5%. Besides, the IC50 on Cannabinoid receptor 1 [2] came to 5.81 µM. The Activity (on Cannabinoid receptor 1 [3]; in assay [4]) was less than 30% each time.

Turning to `CCCN(CCC)c1ccc(CCNC(=O)c2[nH]c3ccc(Cl)cc3c2CC)cc1`, the IC50 at Cannabinoid receptor 1 [2] came to 1.8 µM. Also, the Activity (on Cannabinoid receptor 1 [3]; in assay [4]) was less than 30% each time.

On to `CCc1c(C(=O)NCCc2ccc(N(CC)CC)cc2)[nH]c2ccc(Cl)cc12`, for which the IC50 on Cannabinoid receptor 1 [2] stood at 0.483 µM. Moreover, the Activity (at Cannabinoid receptor 1 [3]; in assay [4]) was less than 30% in each case.

Take `Cc1c(C(=O)NCCc2ccc(N3CCCCC3)cc2)[nH]c2ccc(F)cc12`: in assay [1], the inhibition was -8.2%. In addition, the IC50 at Cannabinoid receptor 1 [2] turned out to be 0.279 µM. For the same compound, the Activity (at Cannabinoid receptor 1 [3]; in assay [4]) was less than 30% throughout.

For the compound `CCc1c(C(=O)NCCc2ccc(C(C)(C)C)cc2)[nH]c2ccc(Cl)cc12`, the IC50 on Cannabinoid receptor 1 [2] came to 2.43 µM. Also, the Activity (at Cannabinoid receptor 1 [3]; in assay [4]) was less than 30% in each case.

For `CCc1c(C(=O)NCCc2ccccc2)[nH]c2ccc(Cl)cc12`, the inhibition in assay [1] is -6.2%. The IC50 on Cannabinoid receptor 1 [2] worked out at 3.15 µM. Further, the Activity (at Cannabinoid receptor 1 [3]; in assay [4]) was less than 30% throughout.

For the compound `CCc1c(C(=O)Nc2cccc(-c3cccc(N(C)C)n3)c2)[nH]c2ccc(Cl)cc12`, the IC50 at Cannabinoid receptor 1 [2] was greater than 10 µM. For the same compound, the Activity (on Cannabinoid receptor 1 [3]; in assay [4]) was less than 30% throughout.

In the case of `CCc1c(C(=O)NCCc2ccc(OC)c(O)c2)[nH]c2ccc(Cl)cc12`, in assay [1], the inhibition is -7%. For the same compound, on Cannabinoid receptor 1 [2], the concentration for half-maximal inhibition (IC50) was greater than 10 µM. The Activity (on Cannabinoid receptor 1 [3]; in assay [4]) was less than 30% each time.

As for `CCc1c(C(=O)NCCc2ccc(N(C)C)cc2)[nH]c2ccc(F)cc12`, the Activity result is “Dose-dependent effect” at Cannabinoid receptor 1 [5], less than 30% on Cannabinoid receptor 1 [3] and less than 30% in assay [4]. In addition, the IC50 on Cannabinoid receptor 1 [2] turned out to be 0.205 µM.

Regarding `CCCCCCNc1ccc(CCNC(=O)c2[nH]c3ccc(Cl)cc3c2CC)cc1`, the IC50 on Cannabinoid receptor 1 [2] was 3.62 µM. Further, the Activity (on Cannabinoid receptor 1 [3]; in assay [4]) was less than 30% throughout.

On to `CCc1c(C(=O)N2CCN(c3ccccc3)CC2)[nH]c2ccc(Cl)cc12`, for which, at Cannabinoid receptor 1 [2], the IC50 was greater than 10 µM. For the same compound, the Activity (at Cannabinoid receptor 1 [3]; in assay [4]) was less than 30% each time.

For the compound `CCc1c(C(=O)NCCc2ccc(N3CCCCC3)cc2)[nH]c2ccc(Cl)cc12`, the Activity entry on Cannabinoid receptor 1 [5] is “Dose-dependent effect”; on Cannabinoid receptor 1 [3], less than 30%; in assay [4] it was less than 30%. In addition, the IC50 on Cannabinoid receptor 1 [2] is 0.853 µM.

Regarding `CCc1c(C(=O)NCCc2cccc(Cl)c2)[nH]c2ccc(Cl)cc12`, the inhibition in assay [1] turned out to be 24.8%. The IC50 on Cannabinoid receptor 1 [2] stood at 0.831 µM. Besides, the Activity (at Cannabinoid receptor 1 [3]; in assay [4]) was less than 30% each time.

Take `CCc1c(C(=O)NCCc2ccc(N(CC)CC)cc2)[nH]c2ccc(F)cc12`: on Cannabinoid receptor 1 [2], the IC50 is 0.361 µM. In addition, the Activity (on Cannabinoid receptor 1 [3]; in assay [4]) was less than 30% in each case.

For `CCc1c(C(=O)NCCc2ccc3c(c2)OCO3)[nH]c2ccc(Cl)cc12`, the inhibition in assay [1] was 25.8%. Also, on Cannabinoid receptor 1 [2], the IC50 was determined as 4.32 µM. Besides, the Activity (on Cannabinoid receptor 1 [3]; in assay [4]) was less than 30% each time.

With `CCc1c(C(=O)NCCc2ccc(N(C)C)cc2)[nH]c2ccc(Cl)cc12`, the IC50 on Cannabinoid receptor 1 [2] is 0.787 µM. The Activity (on Cannabinoid receptor 1 [3]; in assay [4]) was less than 30% throughout.

For the compound `CCc1c(C(=O)N2CCN(c3ccc(Cl)cc3)CC2)[nH]c2ccc(Cl)cc12`, on Cannabinoid receptor 1 [2], the IC50 is greater than 10 µM. Further, the Activity (on Cannabinoid receptor 1 [3]; in assay [4]) was less than 30% in each case.

As for `CCc1c(C(=O)NCCc2cccc(O)c2)[nH]c2ccc(Cl)cc12`, the inhibition in assay [1] is -0.1%. Besides, the IC50 at Cannabinoid receptor 1 [2] was greater than 10 µM. The Activity (at Cannabinoid receptor 1 [3]; in assay [4]) was less than 30% in each case.

Regarding `CCc1c(C(=O)NCCc2ccc(OC)cc2)[nH]c2ccc(Cl)cc12`, the IC50 on Cannabinoid receptor 1 [2] was 2.56 µM. The Activity (on Cannabinoid receptor 1 [3]; in assay [4]) was less than 30% in each case.

Turning to `CCN(CC)c1ccc(CCNC(=O)c2cc3cc(F)ccc3[nH]2)cc1`, the IC50 at Cannabinoid receptor 1 [2] was determined as 0.318 µM. Besides, the Activity (on Cannabinoid receptor 1 [3]; in assay [4]) was less than 30% each time.
